Measured values taken from PMC6774440 (Journal of molecular recognition : JMR, 2018).

The molecules below were run on T10. Conditions: cross-reactivity = IC50(TCC)/IC50(cross reacting compound) × 100; nanobody T10.
Format: binding, llama
In short: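 Wild-type T10 (synthetic gene, pET28a(+), ompA leader, C-terminal His6/HA tags) expressed in BL21(DE3) (10 µM IPTG, 16 h, 15 °C), purified by Ni-NTA. Checkerboard-optimized TCC-BSA coat (4 h RT), 1% BSA block. Nanobody competed with serial dilutions of TCC (0–1 ug/mL) or related compounds, 1 h RT. Detection: anti-HA-peroxidase, TMB (pH 5.5, 10 min), A450.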
In the case of `O=C(Nc1ccc(Cl)c(Cl)c1)Nc1ccc(Cl)cc1O` [2’-OH TCC], the “CR (%) T10” value is reported as 15%. With `O=C(Nc1ccc(Cl)cc1)Nc1ccc(Cl)c(C(F)(F)F)c1` [3-Trifluoromethyl-4,4′-dichlorocarbanilide] the “CR (%) T10” value was 15%. With `O=C(Nc1ccc(Cl)cc1)Nc1ccc(Cl)cc1` [4,4’-Dichlorocarbanilide] the “CR (%) T10” value was 100%. In the case of `O=C(Nc1ccccc1)Nc1ccccc1` [Carbanilide], the “CR (%) T10” value is reported as 8.8%. In the case of `O=C(Nc1ccc(Cl)cc1)Nc1ccc(Cl)c(Cl)c1` [TCC, 3-(4-chlorophenyl)-1-(3,4-dichlorophenyl)urea], the “CR (%) T10” value is reported as 100%. In the case of `Oc1cc(Cl)ccc1Oc1ccc(Cl)cc1Cl` [Triclosan], the “CR (%) T10” value is reported as 0.9%. In the case of `CC(=O)N1CCC(NC(=O)Nc2ccc(OC(F)(F)F)cc2)CC1` [sEHi, #1555], the “CR (%) T10” value is reported as 0.9%. With `CS(=O)(=O)N1CCC(NC(=O)Nc2ccc(OC(F)(F)F)cc2)CC1` [sEHi, #1709] the “CR (%) T10” value was 1.5%. With Dinuron the “CR (%) T10” value was no more than 1%.
